These results are taken from ChEMBL document CHEMBL4145662, “Novel Nonsteroidal Progesterone Receptor (PR) Antagonists with a Phenanthridinone Skeleton” (ACS Med Chem Lett, 2018).

Series [1] concerns the target T1, Oxysterols receptor LXR-beta (Homo sapiens) (UniProt P55055).
T1 sequence (whole entry): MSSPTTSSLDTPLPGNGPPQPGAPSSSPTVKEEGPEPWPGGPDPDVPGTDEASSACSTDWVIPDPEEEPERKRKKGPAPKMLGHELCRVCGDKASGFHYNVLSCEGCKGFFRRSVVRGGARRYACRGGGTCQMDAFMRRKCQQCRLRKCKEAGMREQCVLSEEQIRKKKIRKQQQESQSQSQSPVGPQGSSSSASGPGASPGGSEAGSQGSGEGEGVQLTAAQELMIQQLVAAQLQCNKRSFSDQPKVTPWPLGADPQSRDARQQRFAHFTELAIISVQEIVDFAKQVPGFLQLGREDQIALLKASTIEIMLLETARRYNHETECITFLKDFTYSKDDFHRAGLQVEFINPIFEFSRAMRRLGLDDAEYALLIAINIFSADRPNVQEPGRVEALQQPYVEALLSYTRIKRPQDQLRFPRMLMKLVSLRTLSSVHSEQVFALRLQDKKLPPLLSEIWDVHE
The series can be described thus: Antagonist activity at human GAL4N-fused LXRbeta LBD expressed in HEK293 cells assessed as reduction in T0901317-induced transactivation activity at 20 uM after 24 hrs by luciferase reporter gene assay. In kind it is cell-based.

Series [2] concerns the target T2, Nuclear receptor ROR-gamma (Homo sapiens) (UniProt P51449).
T2 sequence (whole entry): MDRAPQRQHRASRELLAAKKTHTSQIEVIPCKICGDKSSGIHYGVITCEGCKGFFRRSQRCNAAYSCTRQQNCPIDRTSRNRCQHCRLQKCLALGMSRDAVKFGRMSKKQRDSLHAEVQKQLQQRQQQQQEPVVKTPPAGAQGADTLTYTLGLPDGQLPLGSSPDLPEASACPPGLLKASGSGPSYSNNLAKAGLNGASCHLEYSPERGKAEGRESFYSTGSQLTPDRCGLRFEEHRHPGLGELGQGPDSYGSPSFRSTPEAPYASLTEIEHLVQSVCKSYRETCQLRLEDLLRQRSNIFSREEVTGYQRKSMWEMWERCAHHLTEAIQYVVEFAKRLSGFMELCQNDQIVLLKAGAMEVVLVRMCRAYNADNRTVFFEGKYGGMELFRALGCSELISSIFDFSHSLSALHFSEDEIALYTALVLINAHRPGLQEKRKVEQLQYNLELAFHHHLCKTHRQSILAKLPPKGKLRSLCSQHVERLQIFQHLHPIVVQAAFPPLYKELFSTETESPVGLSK
The series can be described thus: Antagonist activity at human RORgamma1 expressed in HEK293 cells at 20 uM after 24 hrs by luciferase reporter gene assay. In kind it is cell-based. A digest of the protocol:
(§1)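 Inverse agonism at RORα, RORβ or RORγ measured by reporter gene assay.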
On the technique in general: In a reporter assay the amount or activity of a reporter protein is the signal.

For series [3], the target named is T3, Nuclear receptor ROR-gamma (Homo sapiens, UniProt P51449).
T3 sequence (P51449 whole entry): T2 sequence (whole entry)
The experiment in a line: Antagonist activity at human RORgamma1 expressed in HEK293 cells after 24 hrs by luciferase reporter gene assay. In kind it is cell-based. Summed up:
as §1

Series [4] is described as follows: Apparent permeability across apical to basolateral side in human Caco2 cells at 10 uM. In kind it is ADME, cell-based. The note with it: caco-2, 10 µM. For orientation: Caco-2 monolayers are a common model of the intestinal barrier.
The nature of series [5]: Stability in human liver microsomes at 0.1 uM by LC-MS/MS analysis. In kind it is ADME, microsome. A general note: Microsomes from liver hold many membrane-bound enzymes, among them those of drug oxidation.
The target in series [6] is T4, Oxysterols receptor LXR-beta (Homo sapiens, UniProt P55055).
T4 sequence (P55055 whole entry): T1 sequence (whole entry)
The experiment in a line: Antagonist activity at human GAL4N-fused LXRbeta LBD expressed in HEK293 cells assessed as reduction in T0901317-induced transactivation activity after 24 hrs by luciferase reporter gene assay. In kind it is cell-based.

The structures appear in SMILES notation. Active and inactive are the calls of the source. No cut-off for these calls is given here.

`Cc1cc(C(O)(C(F)(F)F)C(F)(F)F)cc2c1[nH]c(=O)c1cc(F)ccc12`: the outcome in series [1] and in series [2] was inactive.
For the molecule `Cc1cc(C(O)(C(F)(F)F)C(F)(F)F)cc2c1[nH]c(=O)c1ccccc12`, the 50% inhibitory concentration (IC50) in series [3] and in series [6] was > 20 µM throughout. The Papp entry in series [4] is “Permeable”. Further, the Stability entry in series [5] is listed as “Stable”.
Turning to `Cc1cc(C(O)(C(F)(F)F)C(F)(F)F)cc2c3ccc(F)cc3c(=O)n(C)c12`, the outcome in series [2] was inactive. In addition, in series [6], the IC50 was > 20 µM.

Usually IC50 stands for the concentration that gives 50% inhibition.
